Screening data deposited in PubChem by several laboratories.
An excerpt weighted towards active compounds, which were near 8.7% of everything screened.
Pyk2 oligo antag: Pyk2 (human) oligomerization antagonism; hit rate 0.83% among 99,000; Q293 cells, Pyk2 FERM NanoBiT luminescence; hits give low values; Q14289; z-score (the deposit names both 25 µM and 10 µM); AID 1347419;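 active = Z-score of -3 or lower, scaled per plate to the spread of control and sample wells; inactive = z-score above -3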;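 note: negative z-score means lost luminescence so less FERM oligomerization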
PostGolgi yeast: growth inhibition of a yeast mutant, post-Golgi transport screen; post-Golgi transport phenotypic cell assay; inhibition, % at 10 µM; hit rate 0.9% among 98,000;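 note: yeast cells grown in 1536-well plates; yeast grown about 18 h at 30C before absorbance read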
tolC growth inh: E. coli tolC mutant growth inhibition; E. coli BW25113 tolC mutant growth, OD615; hit rate 2.2% among 65,000; growth inhibition, % at 10 µM (by protocol);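 active = growth inhibition at or above a cutoff equal to the mean over every tested compound plus 3 SD, cut at about 60% in these data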;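 note: growth measured after 20 h incubation at 37 °C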
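Test system – E. coli BW25113 ΔtolC::kan, tolC deletion mutant strain · Detection – OD at 615 nm · Buffer or medium – LB with kanamycin 50 µg/mL · Times – 20 h compound exposure of bacteria at 37 °C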
Ecoli WT expand: E. coli BW25113 growth inhibition, expanded screen; OD600 absorbance; growth inhibition, % at 100 µM; hit rate 0.15% among 98,000; AID 710;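 active = growth inhibition above about 50% at one test dose, limit read from the data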;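 note: growth measured after 20 h incubation at 37 °C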
PostGolgi ctrl: inhibits growth of the yeast control strain | efflux-deficient yeast background strain, growth absorbance A615, 16 h | inhibition, % at 10 µM | hit rate 5% among 98,000 | AID 738
Cav32 inh: human Cav3.2 channel inhibition, primary screen | Cav3.2-expressing cells, Fluo-4 calcium fluorescence FDSS; hits give low values | B-score at 10 µM | hit rate 4% among 100,000 | AID 449739;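 active = single-dose well whose peak fluorescence ratio is a statistical outlier from its plate by either plate-standardised score or position-corrected B-score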
Target sequence (O95180 whole entry, looked up): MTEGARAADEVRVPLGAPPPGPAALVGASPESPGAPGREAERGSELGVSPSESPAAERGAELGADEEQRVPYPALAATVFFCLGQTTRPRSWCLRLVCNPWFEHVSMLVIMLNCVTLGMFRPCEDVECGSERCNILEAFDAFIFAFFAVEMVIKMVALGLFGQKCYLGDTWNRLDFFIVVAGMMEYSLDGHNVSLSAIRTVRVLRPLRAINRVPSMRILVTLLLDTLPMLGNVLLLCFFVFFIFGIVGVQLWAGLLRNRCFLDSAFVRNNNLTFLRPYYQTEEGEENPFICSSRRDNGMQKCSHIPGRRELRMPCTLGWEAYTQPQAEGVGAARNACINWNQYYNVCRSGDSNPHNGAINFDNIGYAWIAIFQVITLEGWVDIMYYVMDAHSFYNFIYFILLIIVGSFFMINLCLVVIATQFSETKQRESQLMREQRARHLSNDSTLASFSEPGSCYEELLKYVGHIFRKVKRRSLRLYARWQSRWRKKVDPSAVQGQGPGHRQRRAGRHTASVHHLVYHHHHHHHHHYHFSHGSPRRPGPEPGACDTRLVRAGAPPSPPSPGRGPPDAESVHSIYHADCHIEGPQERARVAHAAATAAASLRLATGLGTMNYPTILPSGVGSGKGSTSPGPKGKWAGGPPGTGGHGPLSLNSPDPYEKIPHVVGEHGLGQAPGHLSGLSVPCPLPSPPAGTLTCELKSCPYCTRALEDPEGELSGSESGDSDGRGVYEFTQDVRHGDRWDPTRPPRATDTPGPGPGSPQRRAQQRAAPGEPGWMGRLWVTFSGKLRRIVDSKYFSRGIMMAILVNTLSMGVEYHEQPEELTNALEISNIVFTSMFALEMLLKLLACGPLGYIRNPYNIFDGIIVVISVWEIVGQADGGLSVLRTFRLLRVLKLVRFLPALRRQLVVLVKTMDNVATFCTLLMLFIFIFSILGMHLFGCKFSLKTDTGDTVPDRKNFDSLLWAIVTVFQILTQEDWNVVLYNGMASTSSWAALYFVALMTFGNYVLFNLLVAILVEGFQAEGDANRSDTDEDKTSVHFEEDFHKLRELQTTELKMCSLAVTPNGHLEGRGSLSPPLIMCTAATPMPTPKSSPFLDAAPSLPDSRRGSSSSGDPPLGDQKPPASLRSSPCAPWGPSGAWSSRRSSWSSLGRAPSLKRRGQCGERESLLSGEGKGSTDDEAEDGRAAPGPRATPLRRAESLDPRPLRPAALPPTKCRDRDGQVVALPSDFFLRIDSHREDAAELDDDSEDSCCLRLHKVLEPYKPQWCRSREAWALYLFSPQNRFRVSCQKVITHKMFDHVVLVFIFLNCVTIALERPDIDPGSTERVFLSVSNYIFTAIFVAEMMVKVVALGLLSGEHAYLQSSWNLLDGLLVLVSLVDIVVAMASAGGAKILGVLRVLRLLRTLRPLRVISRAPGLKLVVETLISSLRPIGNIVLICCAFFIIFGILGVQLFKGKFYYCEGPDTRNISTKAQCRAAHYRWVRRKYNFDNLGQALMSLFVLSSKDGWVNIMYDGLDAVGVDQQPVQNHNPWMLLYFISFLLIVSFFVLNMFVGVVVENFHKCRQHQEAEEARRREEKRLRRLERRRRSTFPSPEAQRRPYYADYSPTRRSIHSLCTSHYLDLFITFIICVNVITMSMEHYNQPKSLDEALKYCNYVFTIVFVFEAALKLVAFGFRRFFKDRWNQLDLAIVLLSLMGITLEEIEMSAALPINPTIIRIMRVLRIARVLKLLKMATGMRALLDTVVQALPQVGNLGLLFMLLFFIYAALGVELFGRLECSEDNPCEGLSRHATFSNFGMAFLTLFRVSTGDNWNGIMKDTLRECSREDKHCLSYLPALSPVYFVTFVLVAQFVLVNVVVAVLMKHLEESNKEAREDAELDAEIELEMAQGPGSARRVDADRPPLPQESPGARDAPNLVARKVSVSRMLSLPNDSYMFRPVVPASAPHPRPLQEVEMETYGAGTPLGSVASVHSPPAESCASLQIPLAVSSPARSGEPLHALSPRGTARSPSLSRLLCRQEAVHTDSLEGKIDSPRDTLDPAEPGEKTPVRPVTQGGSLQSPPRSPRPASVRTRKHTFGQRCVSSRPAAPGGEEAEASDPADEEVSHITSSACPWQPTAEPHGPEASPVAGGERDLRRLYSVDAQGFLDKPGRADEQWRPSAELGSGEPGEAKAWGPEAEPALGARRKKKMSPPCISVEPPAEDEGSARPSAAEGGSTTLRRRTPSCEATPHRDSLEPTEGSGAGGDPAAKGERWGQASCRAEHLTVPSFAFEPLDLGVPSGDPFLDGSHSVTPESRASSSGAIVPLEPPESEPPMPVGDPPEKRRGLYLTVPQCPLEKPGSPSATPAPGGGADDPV
* marks the source's active call; other numbers are inactive results; nt = not tested or not shown. Cut-off read from the data, not from the text of the source, unless noted: active = inhibition above about 30%; inactive = the rest.

SMILES | Pyk2 oligo antag | PostGolgi yeast | tolC growth inh | Ecoli WT expand | PostGolgi ctrl | Cav32 inh
COc1ccccc1CNC(=O)CCS(=O)(=O)c1ccc2c(c1)CCCN2C(C)=O | -0.18 | -3 | -23 | 1 | 0 | 0.3
CC(=O)Nc1cc(S(=O)(=O)Nc2ccccc2C)c(C)cc1C | -0.27 | -3 | nt | -6 | -2 | nt
O=C(N1CCOCC1)C(F)(F)C(F)(F)C(F)(F)C(F)(F)C(=O)N1CCOCC1 | -0.75 | -5 | -17 | -1 | 2 | -0.47
N#Cc1c(C(F)(F)F)cc(-c2ccccc2Cl)[nH]c1=O | -1.5 | -18 | nt | -1 | 26 | -2.6*
Clc1ccc2[nH]c3c(c2c1)CCc1cn[nH]c1-3 | -1.7 | 74* | 100* | 78* | 57* | -0.34
O=C(CCCc1ccccc1)N1CCN(c2ccc([N+](=O)[O-])cc2)CC1 | 1.1 | 3 | nt | 8 | -1 | -0.019
Cc1nc(NC(=O)CN2CCOCC2)sc1-c1ccccc1 | 0.27 | -4 | 5 | 3 | -15 | 0.33
CCCCOC(=O)Cn1c(=N)n(CCN2CCOCC2)c2ccccc21 | -0.16 | nt | -2 | nt | nt | 0.26
CCC(=O)N1CCN(c2ccc(NC(=O)c3cc4ccccc4o3)cc2Cl)CC1 | -3.1* | 6 | 31 | -10 | 38* | nt
CCOc1ccc(NC(=O)CSc2nnc(CCNC(=O)c3ccc(OC)cc3)n2C)cc1 | 0.92 | -1 | nt | 0 | 12 | 0.34
COc1ccc(NC(=O)CSc2nc3ccccc3cc2Cc2ccccc2)cc1 | -1.5 | 11 | nt | -18 | -3 | -4.2*
Cc1cc(C)c(C)c(OCCCCn2cnc3ccccc3c2=O)c1 | -0.36 | -6 | nt | 0 | 37* | -1.7
CCCCNC(=O)COC(=O)c1ccc(Cl)c(S(=O)(=O)N2CCCC2)c1 | -0.16 | 2 | nt | -3 | 6 | 3.6
O=C(c1ccc(C#CC2(O)CCCCC2)cc1)N1CCN(Cc2ccccc2)CC1 | -0.72 | 10 | nt | 1 | 30* | -6.1*
COc1ccc(C(C)=O)c(Oc2nc(CN3CCOCC3)nc3scc(-c4cccs4)c23)c1 | -0.4 | 5 | 7 | 2 | 42* | -1.9
CCSc1ccccc1C(=O)NCc1ccc2c(c1)OCO2 | 0.36 | -1 | 12 | 0 | 7 | 1.2
CCCOc1ccc(S(=O)(=O)n2cc(Br)c(=O)[nH]c2=O)cc1 | 1.8 | 6 | 28 | 7 | 42* | -0.2
Fc1ccc(Br)cc1C1C=C(c2ccc(Br)s2)Nc2ncnn21 (stereo not drawn) | 1.6 | 3 | 69* | -13 | 4 | -2.9*
COc1cc(C(=O)Nc2sc3c(c2C#N)CCN(C(C)=O)C3)cc(OC)c1OC | nt | 2 | nt | -3 | 31* | -0.17
CCn1c(CSc2nnc(-c3ccoc3C)n2C)nc2cc(S(=O)(=O)N(C)C)ccc21 | -0.07 | -5 | -4 | -1 | 38* | 0.55
COc1ccccc1N1CCN(C(c2ccccc2)c2nnnn2CCc2ccccc2)CC1 (stereo not drawn) | -1.6 | nt | nt | nt | nt | -3.7
COc1cc(/C=C(\C#N)c2nc3c(s2)CCCC3)ccc1O | nt | 5 | nt | -2 | 56* | -0.82
CN(C)Cc1nc2c(c(=O)[nH]1)C1(CCCCC1)Cc1ccccc1-2 | -1.2 | 7 | 62* | 3 | -1 | -2.9
COc1cccc(-c2nnc(NC(=O)c3cccc(F)c3)o2)c1 | nt | nt | 100* | nt | nt | -3.5
Cc1ccnc(NC(=O)c2ccc(N3C(=O)CCC3=O)cc2)c1 | 1.9 | 4 | nt | 2 | 6 | 0.88
SMILES | Pyk2 oligo antag | PostGolgi yeast | tolC growth inh | Ecoli WT expand | PostGolgi ctrl | Cav32 inh
O=C(Nc1ccccc1F)C1CCCN(S(=O)(=O)c2cccc3cccnc23)C1 (stereo not drawn) | nt | -5 | 11 | -6 | 7 | 0.89
CCCCCNC(=O)C(C#N)c1nc2ccccc2nc1N1CC(C)OC(C)C1 (stereo not drawn) | nt | nt | 6 | nt | nt | nt
CCCCn1c(NC(=S)Nc2ccccc2)nc2ccccc21 | -0.77 | nt | nt | nt | nt | nt
CCCCN1C(=O)C2NN=C(C(=O)OC)C2C1=O (stereo not drawn) | 1.4 | -1 | nt | 0 | 9 | 0.53
Cc1c(Cc2ccccc2)sc(NC(=O)Cc2ccccc2)c1C(N)=O | -1.4 | nt | nt | nt | nt | -1.2
O=C(Oc1cccc(Nc2ncnc3ccccc23)c1)c1ccccc1Cl | -1.5 | -1 | nt | -20 | 69* | -5.4*
CCN(CC)S(=O)(=O)c1cccc(-c2nnc(SCCOc3ccc(Cl)cc3)o2)c1 | 1.1 | -5 | 13 | -6 | 1 | -7.9*
Cc1c(CNC(=O)c2cnn3c2NC(c2ccc(Br)cc2)CC3C(F)(F)F)cnn1C (stereo not drawn) | -0.13 | -24 | 35 | -26 | 13 | -0.47
